# Assay results as given in ChEMBL document CHEMBL1138612, “Inhibition of monoamine oxidase by (E)-styrylisatin analogues” (Bioorg Med Chem Lett, 2009).
# Tests used:
# [1] = Inhibition of baboon liver MAOB; design: species or system Papio hamadryas
# Method in brief: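 Baboon liver mitochondrial fractions as MAO-B source, with MMTP as substrate. IC50 from means ± SEM of duplicate determinations. Reversibility was tested by preincubating inhibitor (40 nM) with the mitochondria for 0, 15, 30 and 60 min.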
# Homo sapiens = species on record: Homo sapiens; assay: Selectivity ratio of Ki for recombinant wild-type MAOA from human liver to Ki for recombinant wild-type MAOB from human liver
# Method in brief: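 Substrates were p-CF3-benzylamine for MAO-A (243 nm) and benzylamine for MAO-B (250 nm), six concentrations 50–3000 µM, three inhibitor levels. Ki from apparent Km versus inhibitor; selectivity = Ki(MAO-A)/Ki(MAO-B).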
# [2] = Inhibition of human MAOB […] mutant
# [3] = molecular target: T1, Amine oxidase [flavin-containing] A (Homo sapiens, UniProt P21397); assay: Inhibition of recombinant wild-type MAOA from human liver expressed in Pichia pastoris
# T1 sequence (P21397 whole entry): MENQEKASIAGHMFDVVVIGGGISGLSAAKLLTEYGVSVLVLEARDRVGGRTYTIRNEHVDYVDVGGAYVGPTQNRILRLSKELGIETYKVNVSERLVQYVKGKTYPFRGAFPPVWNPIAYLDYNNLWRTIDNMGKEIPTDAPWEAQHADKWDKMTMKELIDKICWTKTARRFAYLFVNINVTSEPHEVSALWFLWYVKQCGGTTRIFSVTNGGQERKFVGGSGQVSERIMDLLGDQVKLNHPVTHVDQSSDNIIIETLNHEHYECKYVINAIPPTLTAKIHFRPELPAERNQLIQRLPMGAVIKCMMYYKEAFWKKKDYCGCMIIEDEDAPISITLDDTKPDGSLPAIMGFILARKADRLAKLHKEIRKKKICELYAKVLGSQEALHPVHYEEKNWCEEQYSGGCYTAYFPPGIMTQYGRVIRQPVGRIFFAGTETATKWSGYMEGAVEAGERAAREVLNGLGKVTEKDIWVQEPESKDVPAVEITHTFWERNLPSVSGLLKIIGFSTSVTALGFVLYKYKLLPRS
# [4] = molecular target: T2, Amine oxidase [flavin-containing] B (Homo sapiens, UniProt P27338); assay: Inhibition of recombinant wild-type MAOB from human liver expressed in Pichia pastoris
# T2 sequence (P27338 whole entry): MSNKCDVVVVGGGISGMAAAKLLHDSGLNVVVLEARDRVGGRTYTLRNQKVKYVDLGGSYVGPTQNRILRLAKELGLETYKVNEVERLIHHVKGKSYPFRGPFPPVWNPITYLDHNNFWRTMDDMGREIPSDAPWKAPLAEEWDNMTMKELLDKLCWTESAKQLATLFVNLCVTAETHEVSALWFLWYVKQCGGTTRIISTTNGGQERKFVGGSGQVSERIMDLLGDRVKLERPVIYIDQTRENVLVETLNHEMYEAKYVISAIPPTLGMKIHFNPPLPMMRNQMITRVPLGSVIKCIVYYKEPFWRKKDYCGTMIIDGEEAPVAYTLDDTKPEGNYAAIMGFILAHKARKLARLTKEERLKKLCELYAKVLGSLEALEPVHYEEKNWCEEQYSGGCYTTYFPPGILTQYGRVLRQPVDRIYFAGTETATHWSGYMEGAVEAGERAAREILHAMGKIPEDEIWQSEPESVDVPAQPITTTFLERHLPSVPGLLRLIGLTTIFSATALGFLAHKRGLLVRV
smiles,measurement,setting,value
O=C1Nc2ccc(/C=C/c3ccccc3)cc2C1=O,IC50,[1],41.7 nM
same,Ratio Ki,Homo sapiens,5
same,Ki,[2],1100 nM
same,Ki,[3],780 nM
same,Ki,[4],310 nM
O=C1Nc2ccc(/C=C/c3cccc(Cl)c3)cc2C1=O,IC50,[1],20.7 nM
same,Ratio Ki,Homo sapiens,2.5
same,Ki,[2],12500 nM
same,Ki,[3],5600 nM
same,Ki,[4],1400 nM
O=C1Nc2ccc(/C=C/c3cccc(F)c3)cc2C1=O,Ki,[3],2200 nM
